From ChEMBL document CHEMBL1123712, “Synthesis and biological activity of novel calcium channel blockers: 2,5-dihydro-4-methyl-2-phenyl-1,5-benzothiazepine-3-carboxylic acid esters and 2,5-dihydro-4-methyl-2-phenyl-1,5-benzodiazepine-3-carboxylic acid esters” (J Med Chem, 1987)

Columns and labels:
[1] = organism: Oryctolagus cuniculus; experiment: Calcium channel blocking activity in rabbit; type: functional
How it was run: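 Thoracic aorta strips from male New Zealand rabbits (1.8–2.4 kg) in Krebs PSS at 37 °C, gassed 95% O2/5% CO2, pH 7.35. Contracted with high-K+ (100 mM KCl, NaCl reduced equimolar) Krebs. At plateau tension, increasing concentrations added cumulatively. Relaxation normalized to initial tension. IC50 by logit transformation of concentration-response curves.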

[2] = target: Voltage-dependent L-type calcium channel subunit alpha-1C (Canis lupus familiaris); experiment: Reduction in amplitude of calcium-dependent slow-response action potential by blocking voltage sensitive calcium channel
[3] = system: Rattus norvegicus; experiment: Percent decrease in blood pressure in hypertensive rat at 60 mg/kg po; type: functional
How it was run: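 Spontaneously hypertensive rats dosed orally. Read-out was percent fall in blood pressure.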

[4] = system: Rattus norvegicus; experiment: Percent decrease in blood pressure in hypertensive rat at 16 mg/kg po; type: functional
How it was run: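 Spontaneously hypertensive rats dosed orally. Blood pressure read-out expressed as percent decrease. Test agents were given […] po.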

Compound	IC50 [1] [nM]	other results
CO/C(O)=C1\C(C)=Nc2ccccc2SC1c1ccc(OC)cc1 (stereo unspecified)	22000	
CO/C(O)=C1\C(C)=Nc2ccccc2SC1c1cccc([N+](=O)[O-])c1 (stereo unspecified)	1200	IC50 [2]: 140 nM
CCO/C(O)=C1\C(C)=Nc2ccccc2NC1c1cccc([N+](=O)[O-])c1 (stereo unspecified)	1600	
COC(=O)C1=C(C)N(CCN(C)C)c2ccccc2SC1c1cccc([N+](=O)[O-])c1 (stereo unspecified)	1100	
CO/C(O)=C1\C(C)=Nc2ccccc2SC1c1ccc([N+](=O)[O-])cc1 (stereo unspecified)	3000	
COc1ccc([C@@H]2Sc3ccccc3N(CCN(C)C)C(=O)[C@@H]2OC(C)=O)cc1 [DILTIAZEM]	1000	Decrease [3]: 10%
COC(=O)C1=C(C)NC(C)=C(C(=O)OC)C1c1ccccc1[N+](=O)[O-] [NIFEDIPINE]	1	Decrease [4]: 25%

Further lines, with some results ahead:

IC50 [1] [nM]	Compound	other results
1700	CO/C(O)=C1\C(C)=Nc2ccccc2SC1c1ccccc1 (stereo unspecified)	
12000	CO/C(O)=C1\C(C)=Nc2ccccc2SC1c1ccccc1C(F)(F)F (stereo unspecified)	
500	CC1=Nc2ccccc2SC(c2cccc([N+](=O)[O-])c2)/C1=C(\O)OC(C)C (stereo unspecified)	
400	CCO/C(O)=C1\C(C)=Nc2ccccc2SC1c1cccc([N+](=O)[O-])c1 (stereo unspecified)	
300	CO/C(O)=C1\C(C)=Nc2ccccc2SC1c1ccccc1[N+](=O)[O-] (stereo unspecified)	
10000	CO/C(O)=C1\C(C)=Nc2ccccc2S(=O)(=O)C1c1ccccc1 (stereo unspecified)	
